Tests used:
[1] = tested on: Human immunodeficiency virus 1; assay: Antiviral activity against R5-HIV1MDR/MM assessed as inhibition of p24 Gag protein production in human PHA-PBMC by ELISA; type: functional, organism-based
Summary of the method: (§1)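 PHA-stimulated PBMC (10^6 cells/ml; 10^5 cells/well) were infected with 50 TCID50 of HIV-1Ba-L or a primary multidrug-resistant isolate and cultured with drug in 10-fold serial dilutions. On day 7, supernatant p24 Gag was measured by automated chemiluminescent enzyme immunoassay. EC50 is the concentration that halves p24 relative to drug-free cultures. Triplicate assays.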

[2] = tested on: Human immunodeficiency virus 1; assay: Antiviral activity against R5-HIV1MDR/C assessed as inhibition of p24 Gag protein production in human PHA-PBMC by ELISA; type: functional, organism-based; summary of the method: as §1
[3] = tested on: Human immunodeficiency virus 1; assay: Antiviral activity against R5-HIV1MDR/G assessed as inhibition of p24 Gag protein production in human PHA-PBMC by ELISA; type: functional, organism-based; summary of the method: as §1
MT4 = assay: Cytotoxicity against human MT4 cells by MTT assay; type: functional
[4] = Cytotoxicity against human PHA-PBMC cells by MTT assay; type: cell-based
[5] = tested on: Human immunodeficiency virus 1; assay: Ratio of EC50 for R5-HIV1MDR/MM in human PHA-PBMC to EC50 for R5-HIV1Ba-L in human PHA-PBMC; type: functional
[6] = tested on: Human immunodeficiency virus 1; assay: Antiviral activity against R5-HIV1MDR/G assessed as inhibition of p24 Gag protein in human PHA-PBMC by ELISA relative to X4-HIV1NL4-3; type: functional
[7] = tested on: Human immunodeficiency virus 1; assay: Ratio of EC50 for X4-HIV1MDR/C in human PHA-PBMC to EC50 for X4-HIV1NL4-3 in human MT4 cells; type: functional, NL4-3
[8] = tested on: Human immunodeficiency virus 1; assay: Antiviral activity against X4-HIV1 NL4-3 assessed as […] in human MT4 cells by MTT assay; type: functional, organism-based; conditions: Human immunodeficiency virus 1, NL4-3, MT4
[9] = tested on: Human immunodeficiency virus 1; assay: Antiviral activity against R5-HIV1Ba-L assessed as inhibition of p24 Gag protein production in human PHA-PBMC by ELISA; type: functional, organism-based; conditions: Human immunodeficiency virus 1, Ba-L; summary of the method: as §1
CCRF-CEM [10] = assay: Drug level in human CD4+CEM cells assessed as increase in 4'-ethynyl-2-fluoro-2'-deoxyadenosine triphosphate level at 0.1 uM after 6 hrs; type: ADME, cell-based
Summary of the method: (§2)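 CEM cells (10^6 cells/ml) were incubated 6 h with 0.1, 1 or 10 µM [3H]-labelled nucleoside, then washed. Intracellular nucleosides/nucleotides were extracted in 60% methanol and separated by SAX ion-exchange HPLC on an ammonium phosphate gradient. One-minute fractions up to 40 min were scintillation-counted, and each peak plus flanking fractions were summed. Two independent experiments were run.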

CCRF-CEM [11] = assay: Metabolic stability of the compound in human CD4+ CEM cells assessed as 4'-ethynyl-2-fluoro-2'-deoxyadenosine monophosphate intracellular levels at 200 nM after 8 hrs; type: ADME, cell-based; conditions: 0.2 µM
Summary of the method: (§3)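 CEM cells (10^6 cells/ml) were loaded 6 h with 200 nM [3H]-labelled nucleoside, washed thoroughly, then cultured drug-free for 0, 2, 4, 8, 12 or 24 h. Cells were extracted in 60% methanol, and mono-, di- and triphosphates were quantified by SAX HPLC with fraction scintillation counting. Values are means of 2–3 independent experiments.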

CCRF-CEM [12] = assay: Metabolic stability of the compound in human CD4+ CEM cells assessed as 4'-ethynyl-2-fluoro-2'-deoxyadenosine diphosphate intracellular levels at 200 nM after 8 hrs; type: ADME, cell-based; conditions: 0.2 µM; summary of the method: as §3
CCRF-CEM [13] = assay: Metabolic stability of the compound in human CD4+ CEM cells assessed as 4'-ethynyl-2-fluoro-2'-deoxyadenosine triphosphate intracellular levels at 200 nM after 8 hrs; type: ADME, cell-based; conditions: 0.2 µM; summary of the method: as §3
CCRF-CEM [14] = assay: Metabolic stability of the compound in human CEM cells assessed as 3'-azido-2',3'-dideoxythymidine monophosphate intracellular levels at 200 nM after 24 hrs; type: ADME, cell-based; conditions: 0.2 µM; summary of the method: as §3
CCRF-CEM [15] = assay: Metabolic stability of the compound in human CEM cells assessed as 3'-azido-2',3'-dideoxythymidine diphosphate intracellular levels at 200 nM after 24 hrs; type: ADME, cell-based; conditions: 0.2 µM; summary of the method: as §3
CCRF-CEM [16] = assay: Metabolic stability of the compound in human CEM cells assessed as 3'-azido-2',3'-dideoxythymidine triphosphate intracellular levels at 200 nM after 24 hrs; type: ADME, cell-based; conditions: 0.2 µM; summary of the method: as §3
CCRF-CEM [17] = assay: Drug uptake in human CD4+CEM cells assessed as 4'-ethynyl-2-fluoro-2'-deoxyadenosine monophosphate half life at 200 nM; type: ADME, cell-based; conditions: 0.2 µM; summary of the method: as §3
CCRF-CEM [18] = assay: Drug uptake in human CD4+CEM cells assessed as 4'-ethynyl-2-fluoro-2'-deoxyadenosine diphosphate half life at 200 nM; type: ADME, cell-based; conditions: 0.2 µM; summary of the method: as §3
CCRF-CEM [19] = assay: Drug uptake in human CD4+CEM cells assessed as 4'-ethynyl-2-fluoro-2'-deoxyadenosine triphosphate half life at 200 nM; type: ADME, cell-based; conditions: 0.2 µM; summary of the method: as §3
CCRF-CEM [20] = assay: Drug level in human CD4+CEM cells per 10^9 cells at 0.1 uM; type: ADME, cell-based; summary of the method: as §2
[21] = tested on: Human immunodeficiency virus 1; assay: Antiviral activity against HIV1 NL4-3 replication in human MT4 cells at 0.01 uM pretreated 24 hrs before infection assessed as protection at 0.01 uM by MTT assay; type: functional
[22] = tested on: Human immunodeficiency virus 1; assay: Antiviral activity against HIV1 NL4-3 replication in human MT4 cells at 0.01 uM pretreated 48 hrs before infection assessed as protection at 0.01 uM by MTT assay; type: functional
[23] = Inhibition of human DNA polymerase alpha using calf thymus DNA as a template
Summary of the method: (§4)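 Each 30-min, 37 °C reaction contained 50 mM Tris pH 8.0, 8 mM MgCl2, 60 mM KCl, 10 mM DTT, BSA, 0.3 µM [α-32P]dATP, inhibitor, and either 250 nM D21/D36 or 0.1 mg/ml activated calf thymus DNA. Enzyme was 1 unit polymerase α, 100 nM β or 2.5 nM γ. Reactions were stopped with EDTA and spotted onto DE81 filters. Incorporated dAMP was quantified by phosphorimaging to give the IC50.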

[24] = Inhibition of human DNA polymerase beta using D21/D36 DNA as a template; summary of the method: as §4
[25] = Inhibition of human DNA polymerase beta using calf thymus DNA as a template; summary of the method: as §4
[26] = Inhibition of human DNA polymerase gamma using D21/D36 DNA as a template; summary of the method: as §4
[27] = Inhibition of human DNA polymerase gamma using calf thymus DNA as a template; summary of the method: as §4
[28] = tested on: Human immunodeficiency virus 1; assay: Antiviral activity against HIV1 NL4-3 replication in human MT4 cells at 0.01 uM pretreated 24 hrs before infection assessed as protection at 1 uM by MTT assay; type: functional
[29] = tested on: Human immunodeficiency virus 1; assay: Antiviral activity against HIV1 NL4-3 replication in human MT4 cells at 0.01 uM pretreated 48 hrs before infection assessed as protection at 1 uM by MTT assay; type: functional
CCRF-CEM [30] = assay: Drug level in human CD4+CEM cells assessed as increase in 3'-azido-2',3'-dideoxythymidine triphosphate level at 0.1 uM after 6 hrs; type: ADME, cell-based; summary of the method: as §2
CCRF-CEM [31] = assay: Metabolic stability of the compound in human CD4+ CEM cells assessed as 3'-azido-2',3'-dideoxythymidine monophosphate intracellular levels at 200 nM after 8 hrs; type: ADME, cell-based; conditions: 0.2 µM; summary of the method: as §3
CCRF-CEM [32] = assay: Metabolic stability of the compound in human CD4+ CEM cells assessed as 3'-azido-2',3'-dideoxythymidine diphosphate intracellular levels at 200 nM after 8 hrs; type: ADME, cell-based; conditions: 0.2 µM; summary of the method: as §3
CCRF-CEM [33] = assay: Metabolic stability of the compound in human CD4+ CEM cells assessed as 3'-azido-2',3'-dideoxythymidine triphosphate intracellular levels at 200 nM after 8 hrs; type: ADME, cell-based; conditions: 0.2 µM; summary of the method: as §3
CCRF-CEM [34] = assay: Drug uptake in human CD4+CEM cells assessed as 3'-azido-2',3'-dideoxythymidine monophosphate half life at 200 nM; type: ADME, cell-based; conditions: 0.2 µM; summary of the method: as §3
CCRF-CEM [35] = assay: Drug uptake in human CD4+CEM cells assessed as 3'-azido-2',3'-dideoxythymidine diphosphate half life at 200 nM; type: ADME, cell-based; conditions: 0.2 µM; summary of the method: as §3
CCRF-CEM [36] = assay: Drug uptake in human CD4+CEM cells assessed as 3'-azido-2',3'-dideoxythymidine triphosphate half life at 200 nM; type: ADME, cell-based; conditions: 0.2 µM; summary of the method: as §3

## CC(C)(C)NC(=O)[C@@H]1C[C@@H]2CCCC[C@@H]2CN1C[C@@H](O)[C@H](Cc1ccccc1)NC(=O)[C@H](CC(N)=O)NC(=O)c1ccc2ccccc2n1
[1]
  EC50: 220 nM
[2]
  EC50: 37 nM
[3]
  EC50: 26 nM
MT4
  CC50: 26000 nM
[4]
  CC50: 78000 nM
[5]
  fold change (FC): 28
[6]
  fold change (FC): 3
[7]
  fold change (FC): 4

## CC(C)CN(C[C@@H](O)[C@H](Cc1ccccc1)NC(=O)O[C@H]1CCOC1)S(=O)(=O)c1ccc(N)cc1
[8]
  EC50: 24 nM
[2]
  EC50: 280 nM
MT4
  CC50: > 100000 nM
[4]
  CC50: > 100000 nM
[5]
  fold change (FC): 17
[6]
  fold change (FC): 10
[7]
  fold change (FC): 12

## C#C[C@]1(CO)O[C@@H](n2cnc3c(N)nc(F)nc32)C[C@@H]1O
[9]
  EC50: 0.4 nM
[1]
  EC50: 3 nM
[8]
  EC50: 1 nM
[2]
  EC50: 4 nM
[3]
  EC50: 21 nM
MT4
  CC50: 11000 nM
[4]
  CC50: 12000 nM
CCRF-CEM [10]
  Activity: 22
CCRF-CEM [11]
  Activity: 50%
CCRF-CEM [12]
  Activity: 45%
CCRF-CEM [13]
  Activity: 72%
CCRF-CEM [14]
  Activity: 31%
CCRF-CEM [15]
  Activity: 23%
CCRF-CEM [16]
  Activity: 38%
CCRF-CEM [17]
  t1/2: 8.1 h
CCRF-CEM [18]
  t1/2: 6.7 h
CCRF-CEM [19]
  t1/2: 17.2 h
CCRF-CEM [20]
  Drug uptake: 1730 pmol
[21]
  Activity: 75%
[22]
  Activity: 47%
[5]
  fold change (FC): 8
[6]
  fold change (FC): 21
[7]
  fold change (FC): 4

## C#C[C@]1(COP(=O)(O)OP(=O)(O)OP(=O)(O)O)O[C@@H](n2cnc3c(N)nc(F)nc32)C[C@@H]1O
[23]
  IC50: > 100000 nM
[24]
  IC50: > 100000 nM
[25]
  IC50: > 100000 nM
[26]
  IC50: > 100000 nM
  Ki: 24400 nM
[27]
  IC50: 10000 nM

## Nc1ncnc2c1ncn2[C@H]1CC[C@@H](COP(=O)(O)OP(=O)(O)OP(=O)(O)O)O1 [DDA-TRIPHOSPHATE]
[23]
  IC50: > 100000 nM
[24]
  IC50: 3000 nM
[25]
  IC50: 200 nM
[26]
  IC50: 2000 nM
  Ki: 4600 nM
[27]
  IC50: 200 nM

## C[C@H](Cn1cnc2c(N)ncnc21)OCP(=O)(O)O [TENOFOVIR ANHYDROUS]
[9]
  EC50: 32 nM
[1]
  EC50: 82 nM
[2]
  EC50: 47 nM
[3]
  EC50: 87 nM
[4]
  CC50: 53000 nM
[28]
  Activity: 90%
[29]
  Activity: 64%
[5]
  fold change (FC): 3
[6]
  fold change (FC): 3
[7]
  fold change (FC): 2

## Cc1cn([C@H]2C[C@H](N=[N+]=[N-])[C@@H](CO)O2)c(=O)[nH]c1=O [ZIDOVUDINE]
[1]
  EC50: 340 nM
[8]
  EC50: 33 nM
[2]
  EC50: 390 nM
[3]
  EC50: 380 nM
MT4
  CC50: > 100000 nM
[4]
  CC50: > 10000 nM
CCRF-CEM [30]
  Activity: 2.4
CCRF-CEM [31]
  Activity: 16%
CCRF-CEM [32]
  Activity: 26%
CCRF-CEM [33]
  Activity: 26%
CCRF-CEM [14]
  Activity: 10%
CCRF-CEM [15]
  Activity: 11%
CCRF-CEM [16]
  Activity: 9%
CCRF-CEM [34]
  t1/2: 1.4 h
CCRF-CEM [35]
  t1/2: 1.6 h
CCRF-CEM [36]
  t1/2: 2.8 h
CCRF-CEM [20]
  Drug uptake: 4349 pmol
[28]
  Activity: 55%
[29]
  Activity: 9.2%
[5]
  fold change (FC): 22
[6]
  fold change (FC): 12
[7]
  fold change (FC): 12

Source: ChEMBL document CHEMBL1155177, “Activity against human immunodeficiency virus type 1, intracellular metabolism, and effects on human DNA polymerases of 4'-ethynyl-2-fluoro-2'-deoxyadenosine” (Antimicrob Agents Chemother, 2007)
